Measurements from ChEMBL document CHEMBL1157704, “Potent activity against K562 cells by polyamide-seco-CBI conjugates targeting histone H4 genes” (Bioorg Med Chem, 2010).
Activity calls are given as the source filed them.

Key:
K562 [1] = assay: Effect on S100A4 gene expression in human K562 cells assessed as change in mRNA transcript expression at 10 nM after 48 hrs by DNA microarray analysis relative to control; format: functional
Outline: (§1)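 K562 CML cells (b3a2 Bcr-Abl) in standard ATCC-recommended culture, exposed once to 10 nM conjugate and harvested at 48 h. Untreated controls were also collected at 48 h. Transcripts were profiled on Human Gene 1.0 ST whole-genome oligonucleotide arrays, and each treated level was expressed relative to the untreated control, with a cutoff of at least twofold change.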

K562 [2] = assay: Effect on GPR56 gene expression in human K562 cells assessed as change in mRNA transcript expression at 10 nM after 48 hrs by DNA microarray analysis relative to control; format: functional
Outline: (§2)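 Transcripts were profiled on Affymetrix GeneChip Human Gene 1.0 ST arrays in K562 cells treated at 10 nM. Treated cells were collected at 6, 12, 24 and 48 h; untreated controls were collected at 48 h. Transcripts changed at least twofold versus control were scored.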

K562 [3] = assay: Downregulation of histone H4C mRNA expression in human K562 cells at 125 nM after 48 hrs by real-time PCR analysis; format: functional, cell-based
Outline: (§3)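 K562 cells were treated for 48 h, and H4c and H4e mRNA were measured by one-step real-time RT-PCR. Reverse transcription ran at 50 °C for 10 min, then hot-start activation at 95 °C for 15 min. Cycling was 45 cycles of 95 °C 15 s, 55 °C 30 s and 72 °C 30 s. Levels were normalized to GAPDH mRNA; error bars are SD.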

K562 [4] = assay: Effect on PITPNC1 gene expression in human K562 cells assessed as change in mRNA transcript expression at 10 nM after 48 hrs by DNA microarray analysis relative to control; format: functional; outline: as §1
K562 [5] = assay: Effect on AMN1 gene expression in human K562 cells assessed as change in mRNA transcript expression at 10 nM after 48 hrs by DNA microarray analysis relative to control; format: functional; outline: as §2
K562 [6] = assay: Effect on TOMM22 gene expression in human K562 cells assessed as change in mRNA transcript expression at 10 nM after 48 hrs by DNA microarray analysis relative to control; format: functional
Outline: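 K562 CML cells (b3a2 Bcr-Abl) kept under standard culture conditions were exposed to 10 nM conjugate and harvested at 6, 12, 24 and 48 h. Untreated controls were harvested at 48 h. Whole-transcript oligonucleotide microarray profiling was done, and changes of at least twofold versus control were scored.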

K562 [7] = assay: Effect on LOC85391 gene expression in human K562 cells assessed as change in mRNA transcript expression at 10 nM after 48 hrs by DNA microarray analysis relative to control; format: functional; outline: as §1
K562 [8] = assay: Effect on SNORD80 gene expression in human K562 cells assessed as change in mRNA transcript expression at 10 nM after 48 hrs by DNA microarray analysis relative to control; format: functional; outline: as §1
K562 [9] = assay: Induction of apoptosis in human K562 cells assessed as late apoptotic cells at 125 nM after 48 hrs by annexin-V FITC and propidium iodide staining-based FACS analysis; format: functional
Outline: (§4)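 K562 cells were exposed to conjugate in culture medium for 48 h, then stained with annexin V-FITC plus propidium iodide. Cell populations were quantified by flow cytometry.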

K562 [10] = assay: Effect on MRPS28 gene expression in human K562 cells assessed as change in mRNA transcript expression at 10 nM after 48 hrs by DNA microarray analysis relative to control; format: functional; outline: as §1
K562 [11] = assay: Effect on MYL4 gene expression in human K562 cells assessed as change in mRNA transcript expression at 10 nM after 48 hrs by DNA microarray analysis relative to control; format: functional; outline: as §1
K562 [12] = assay: Induction of apoptosis in human K562 cells assessed as non-viable necrotic cells at 125 nM after 48 hrs by annexin-V FITC and propidium iodide staining-based FACS analysis; format: functional; outline: as §4
K562 [13] = assay: Effect on CD52 gene expression in human K562 cells assessed as change in mRNA transcript expression at 10 nM after 48 hrs by DNA microarray analysis relative to control; format: functional; outline: as §2
K562 [14] = assay: Effect on ARRDC3 gene expression in human K562 cells assessed as change in mRNA transcript expression at 10 nM after 48 hrs by DNA microarray analysis relative to control; format: functional; outline: as §2
K562 [15] = assay: Effect on SASH1 gene expression in human K562 cells assessed as change in mRNA transcript expression at 10 nM after 48 hrs by DNA microarray analysis relative to control; format: functional; outline: as §1
K562 [16] = assay: Effect on HIST1H1E gene expression in human K562 cells assessed as change in mRNA transcript expression at 10 nM after 48 hrs by DNA microarray analysis relative to control; format: functional; outline: as §2
[17] = system: histone H4c gene fragment DNA (human); assay: Binding affinity to 5'-ACGCCA-3' sequence of 223 bp human histone H4c gene fragment DNA assessed as DNA alkylating activity at 5 to 100 nM after 15 hrs by PAGE
K562 [18] = assay: Effect on PPP1R15A gene expression in human K562 cells assessed as change in mRNA transcript expression at 10 nM after 48 hrs by DNA microarray analysis relative to control; format: functional; outline: as §1
[19] = system: histone H4c gene fragment DNA (human); assay: Binding affinity to 5'-AGAAAA-3' sequence of 223 bp human histone H4c gene fragment DNA assessed as DNA alkylating activity at 5 to 100 nM after 15 hrs by PAGE
K562 [20] = assay: Cell cycle arrest in human K562 cells assessed as decrease in accumulation at G1 phase at 125 to 250 nM after 48 hrs propidium iodide staining-based FACS analysis; format: functional
Outline: (§5)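 K562 cells, from ATCC and kept under ATCC-recommended conditions, were treated for 48 h and pelleted at 200g for 5 min. They were resuspended in PBS, fixed with prechilled 70% ethanol and stained with propidium iodide at 50 µg/mL. DNA content was read by flow cytometry to assign the G0–G1, S and G2–M fractions; sub-2C DNA content was taken as apoptosis.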

K562 [21] = assay: Effect on HIST2H2AB gene expression in human K562 cells assessed as change in mRNA transcript expression at 10 nM after 48 hrs by DNA microarray analysis relative to control; format: functional; outline: as §1
K562 [22] = assay: Downregulation of histone H4E mRNA expression in human K562 cells at 125 nM after 48 hrs by real-time PCR analysis; format: functional, cell-based; outline: as §3
K562 [23] = assay: Effect on JUN gene expression in human K562 cells assessed as change in mRNA transcript expression at 10 nM after 48 hrs by DNA microarray analysis relative to control; format: functional; outline: as §1
K562 [24] = assay: Effect on CD226 gene expression in human K562 cells assessed as change in mRNA transcript expression at 10 nM after 48 hrs by DNA microarray analysis relative to control; format: functional; outline: as §2
K562 [25] = assay: Effect on CLCA1 gene expression in human K562 cells assessed as change in mRNA transcript expression at 10 nM after 48 hrs by DNA microarray analysis relative to control; format: functional; outline: as §2
K562 [26] = assay: Cell cycle arrest in human K562 cells assessed as increase in accumulation at S phase at 125 to 250 nM after 48 hrs propidium iodide staining-based FACS analysis; format: functional; outline: as §5

CC(=O)Nc1cn(C)c(C(=O)Nc2cn(C)c(C(=O)NCCC(=O)Nc3cn(C)c(C(=O)NCCCC(=O)Nc4cc(C(=O)Nc5cn(C)c(C(=O)Nc6ccc7[nH]c(C(=O)N8CC(CCl)c9c8cc(O)c8ccccc98)cc7c6)n5)n(C)c4)n3)n2)n1 (stereo unspecified)
2.07%: Activity (K562 [12])
>=2: fold change (FC) (K562 [1]) | fold change (FC) (K562 [2]) | fold change (FC) (K562 [4]) | fold change (FC) (K562 [5]) | fold change (FC) (K562 [6]) | fold change (FC) (K562 [7]) | fold change (FC) (K562 [8]) | fold change (FC) (K562 [10]) | fold change (FC) (K562 [11]) | fold change (FC) (K562 [13]) | fold change (FC) (K562 [14]) | fold change (FC) (K562 [15]) | fold change (FC) (K562 [16]) | fold change (FC) (K562 [18]) | fold change (FC) (K562 [21]) | fold change (FC) (K562 [23]) | fold change (FC) (K562 [24]) | fold change (FC) (K562 [25])
9.21%: Activity (K562 [9])
active: Activity (K562 [3]) | Activity [17] | Activity [19] | Activity (K562 [20]) | Activity (K562 [22]) | Activity (K562 [26])
